Laboratory results from ChEMBL document CHEMBL3751743, “Synthesis and anti-cancer screening of novel heterocyclic-(2H)-1,2,3-triazoles as potential anti-cancer agents” (Medchemcomm, 2015).
Calls of active or inactive are those of the source. No cut-off for these calls is given here.

Assays:
[1] = Cytotoxicity against human DU145 cells after 48 hrs by SRB assay; type: functional; details: DU-145, 48 h
Outline: (§1)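 NCI-60 five-dose screen: compounds dissolved in DMSO/H2O, tested at five 10-fold dilutions (10^-4 to 10^-8 M) for 48 h. Growth measured by sulforhodamine B optical density at time zero and after 48 h drug or vehicle exposure. Percentage growth calculated relative to control. GI50 is the molar concentration giving 50% reduction in net cell growth versus day-0 cell numbers.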

[2] = system: MCF7; assay: Cytotoxicity against human MCF7 cells after 48 hrs by SRB assay; type: functional; details: MCF7, 48 h; outline: as §1
[3] = system: MDA-MB-231; assay: Cytotoxicity against human MDA-MB-231 cells after 48 hrs by SRB assay; type: functional; details: MDA-MB-231, 48 h; outline: as §1
[4] = Cytotoxicity against human Hs 578T cells after 48 hrs by SRB assay; type: functional; outline: as §1
[5] = Cytotoxicity against human BT549 cells after 48 hrs by SRB assay; type: functional; details: BT-549, 48 h; outline: as §1
[6] = system: T47D; assay: Cytotoxicity against human T47D cells after 48 hrs by SRB assay; type: functional
Outline: (§2)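 NCI-60 five-dose screen. Compounds dissolved in DMSO/H2O and tested at five 10-fold dilutions (10^-4 to 10^-8 M) for 48 h. Growth read by sulforhodamine B optical density at time zero and after 48 h of exposure to compound or vehicle. Percent growth calculated against control. GI50 is the molar concentration giving 50% reduction in net cell growth relative to cell number on day 0.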

[7] = system: MDA-MB-468; assay: Cytotoxicity against human MDA-MB-468 cells after 48 hrs by SRB assay; type: functional; details: MDA-MB-468, 48 h; outline: as §1
[8] = biological target: Tubulin (Sus scrofa) (UniProt P02554+P02550); assay: Inhibition of porcine brain tubulin polymerization at 200 uM by spectrophotometric analysis
Tubulin (Sus scrofa), sequence (P02550 whole entry, looked up): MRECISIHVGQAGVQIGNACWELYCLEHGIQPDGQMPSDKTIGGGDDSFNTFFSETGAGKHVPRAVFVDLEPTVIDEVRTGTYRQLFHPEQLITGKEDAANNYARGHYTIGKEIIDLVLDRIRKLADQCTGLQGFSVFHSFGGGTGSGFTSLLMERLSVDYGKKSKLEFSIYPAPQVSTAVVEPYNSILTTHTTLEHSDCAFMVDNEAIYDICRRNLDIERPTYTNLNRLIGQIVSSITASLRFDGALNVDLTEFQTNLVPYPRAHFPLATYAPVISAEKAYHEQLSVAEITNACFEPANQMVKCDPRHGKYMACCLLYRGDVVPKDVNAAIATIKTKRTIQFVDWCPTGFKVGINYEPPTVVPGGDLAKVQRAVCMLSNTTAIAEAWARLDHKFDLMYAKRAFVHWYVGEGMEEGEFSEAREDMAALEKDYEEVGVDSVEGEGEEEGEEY
Tubulin (Sus scrofa), sequence (P02554 whole entry, looked up): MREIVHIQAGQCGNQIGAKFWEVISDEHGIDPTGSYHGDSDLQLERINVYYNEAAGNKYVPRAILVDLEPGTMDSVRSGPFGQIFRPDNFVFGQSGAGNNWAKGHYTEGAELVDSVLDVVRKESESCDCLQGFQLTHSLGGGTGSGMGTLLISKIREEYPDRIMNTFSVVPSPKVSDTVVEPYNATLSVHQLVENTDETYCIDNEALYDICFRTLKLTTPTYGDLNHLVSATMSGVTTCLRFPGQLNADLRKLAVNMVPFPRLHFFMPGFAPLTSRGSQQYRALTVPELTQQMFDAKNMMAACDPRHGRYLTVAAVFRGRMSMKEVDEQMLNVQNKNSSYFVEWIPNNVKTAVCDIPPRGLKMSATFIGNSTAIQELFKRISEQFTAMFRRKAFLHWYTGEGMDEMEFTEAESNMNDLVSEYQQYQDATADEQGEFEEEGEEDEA

[9] = system: CCRF-CEM; assay: Cytotoxicity against human CCRF-CEM cells after 48 hrs by SRB assay; type: functional; outline: as §1
[10] = Cytotoxicity against human HL-60(TB) cells after 48 hrs by SRB assay; type: functional; details: HL-60, 48 h; outline: as §1
[11] = system: K562; assay: Cytotoxicity against human K562 cells after 48 hrs by SRB assay; type: functional; details: K562, 48 h; outline: as §1
[12] = Cytotoxicity against human MOLT4 cells after 48 hrs by SRB assay; type: functional; details: MOLT-4, 48 h; outline: as §1
[13] = Cytotoxicity against human RPMI8226 cells after 48 hrs by SRB assay; type: functional; details: RPMI-8226, 48 h; outline: as §1
[14] = system: A549; assay: Cytotoxicity against human A549 cells after 48 hrs by SRB assay; type: functional; details: A549, 48 h; outline: as §1
[15] = system: EKVX; assay: Cytotoxicity against human EKVX cells after 48 hrs by SRB assay; type: functional
Outline: (§3)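 NCI-60 five-dose screen: compounds in DMSO/H2O tested at 10^-4 to 10^-8 M (10-fold steps) for 48 h. Cell mass read by sulforhodamine B optical density at time zero and after exposure to compound or vehicle. GI50 is the concentration giving 50% reduction in net cell growth relative to day-0 cell numbers.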

[16] = Cytotoxicity against human HOP62 cells after 48 hrs by SRB assay; type: functional; details: HOP-62, 48 h; outline: as §3
[17] = Cytotoxicity against human HOP92 cells after 48 hrs by SRB assay; type: functional; details: HOP-92, 48 h; outline: as §1
[18] = system: NCI-H226; assay: Cytotoxicity against human NCI-H226 cells after 48 hrs by SRB assay; type: functional; details: NCI-H226, 48 h; outline: as §1
[19] = system: NCI-H23; assay: Cytotoxicity against human NCI-H23 cells after 48 hrs by SRB assay; type: functional; details: NCI-H23, 48 h; outline: as §1
[20] = system: NCI-H460; assay: Cytotoxicity against human NCI-H460 cells after 48 hrs by SRB assay; type: functional; details: NCI-H460, 48 h; outline: as §1
[21] = system: NCI-H522; assay: Cytotoxicity against human NCI-H522 cells after 48 hrs by SRB assay; type: functional; details: NCI-H522, 48 h; outline: as §1
[22] = Cytotoxicity against human COLO205 cells after 48 hrs by SRB assay; type: functional; details: COLO 205, 48 h; outline: as §1
[23] = Cytotoxicity against human HCC2998 cells after 48 hrs by SRB assay; type: functional; details: HCC 2998, 48 h; outline: as §1
[24] = Cytotoxicity against human HCT116 cells after 48 hrs by SRB assay; type: functional; details: HCT-116, 48 h; outline: as §1
[25] = Cytotoxicity against human HCT15 cells after 48 hrs by SRB assay; type: functional; details: HCT-15, 48 h; outline: as §1
[26] = system: HT-29; assay: Cytotoxicity against human HT-29 cells after 48 hrs by SRB assay; type: functional; details: HT-29, 48 h; outline: as §1
[27] = system: KM12; assay: Cytotoxicity against human KM12 cells after 48 hrs by SRB assay; type: functional; details: KM12, 48 h; outline: as §1
[28] = Cytotoxicity against human SW620 cells after 48 hrs by SRB assay; type: functional; details: SW-620, 48 h; outline: as §1
[29] = Cytotoxicity against human SF268 cells after 48 hrs by SRB assay; type: functional; details: SF-268, 48 h; outline: as §1
[30] = Cytotoxicity against human SF295 cells after 48 hrs by SRB assay; type: functional; details: SF-295, 48 h; outline: as §1
[31] = Cytotoxicity against human SF539 cells after 48 hrs by SRB assay; type: functional; details: SF-539, 48 h; outline: as §1
[32] = Cytotoxicity against human SNB19 cells after 48 hrs by SRB assay; type: functional; details: SNB-19, 48 h; outline: as §1
[33] = system: U-251; assay: Cytotoxicity against human U251 cells after 48 hrs by SRB assay; type: functional; details: U-251, 48 h; outline: as §2
[34] = Cytotoxicity against human LOXIMVI cells after 48 hrs by SRB assay; type: functional; details: LOX IMVI; outline: as §1
[35] = system: Malme-3M; assay: Cytotoxicity against human MALME-3M cells after 48 hrs by SRB assay; type: functional; outline: as §3
[36] = system: M14; assay: Cytotoxicity against human M14 cells after 48 hrs by SRB assay; type: functional; details: M14, 48 h; outline: as §1
[37] = system: MDA-MB-435; assay: Cytotoxicity against human MDA-MB-435 cells after 48 hrs by SRB assay; type: functional; details: MDA-MB-435, 48 h; outline: as §1
[38] = system: SK-MEL-2; assay: Cytotoxicity against human SK-MEL-2 cells after 48 hrs by SRB assay; type: functional; details: SK-MEL-2, 48 h; outline: as §1
[39] = system: SK-MEL-28; assay: Cytotoxicity against human SK-MEL-28 cells after 48 hrs by SRB assay; type: functional; details: SK-MEL-28, 48 h; outline: as §1
[40] = system: SK-MEL-5; assay: Cytotoxicity against human SK-MEL-5 cells after 48 hrs by SRB assay; type: functional; details: SK-MEL-5, 48 h; outline: as §1
[41] = Cytotoxicity against human UACC257 cells after 48 hrs by SRB assay; type: functional; details: UACC-257, 48 h; outline: as §2
[42] = Cytotoxicity against human UACC62 cells after 48 hrs by SRB assay; type: functional; details: UACC-62, 48 h; outline: as §2
[43] = Cytotoxicity against human IGROV1 cells after 48 hrs by SRB assay; type: functional; details: IGROV-1, 48 h; outline: as §3
[44] = Cytotoxicity against human OVCAR3 cells after 48 hrs by SRB assay; type: functional; details: OVCAR-3, 48 h; outline: as §1
[45] = Cytotoxicity against human OVCAR5 cells after 48 hrs by SRB assay; type: functional; details: OVCAR-5, 48 h; outline: as §1
[46] = Cytotoxicity against human OVCAR8 cells after 48 hrs by SRB assay; type: functional; details: OVCAR-8, 48 h; outline: as §1
[47] = Cytotoxicity against human NCI-ADR-RES cells after 48 hrs by SRB assay; type: functional; outline: as §1
[48] = Cytotoxicity against human SKOV3 cells after 48 hrs by SRB assay; type: functional; details: SK-OV-3, 48 h; outline: as §1
[49] = system: 786-0; assay: Cytotoxicity against human 786-0 cells after 48 hrs by SRB assay; type: functional; details: 786-0, 48 h; outline: as §1
[50] = system: A498; assay: Cytotoxicity against human A498 cells after 48 hrs by SRB assay; type: functional; details: A498, 48 h; outline: as §1
[51] = system: ACHN; assay: Cytotoxicity against human ACHN cells after 48 hrs by SRB assay; type: functional; outline: as §1
[52] = Cytotoxicity against human Caki1 cells after 48 hrs by SRB assay; type: functional; details: CAKI-1, 48 h; outline: as §1
[53] = Cytotoxicity against human RXF393 cells after 48 hrs by SRB assay; type: functional; details: RXF 393, 48 h; outline: as §1
[54] = Cytotoxicity against human TK10 cells after 48 hrs by SRB assay; type: functional; details: TK-10, 48 h; outline: as §2
[55] = Cytotoxicity against human UO31 cells after 48 hrs by SRB assay; type: functional; details: UO-31, 48 h; outline: as §2
[56] = Cytotoxicity against human PC3 cells after 48 hrs by SRB assay; type: functional; details: PC-3, 48 h; outline: as §1

Structure (SMILES): COc1cc(-c2nn(C)nc2-c2cc3ccccc3s2)cc(OC)c1OC
- GI50 [1]: 263 nM
- GI50 [2]: 40 nM
- GI50 [3]: 1600 nM
- GI50 [4]: 270 nM
- GI50 [5]: 422 nM
- GI50 [6]: > 100000 nM
- GI50 [7]: 82 nM
- inhibition [8]: inactive
- GI50 [9]: 220 nM
- GI50 [10]: 48 nM
- GI50 [11]: 42 nM
- GI50 [12]: 333 nM
- GI50 [13]: 362 nM
- GI50 [14]: 167 nM
- GI50 [15]: 466 nM
- GI50 [16]: 553 nM
- GI50 [17]: 80 nM
- GI50 [18]: > 100000 nM
- GI50 [19]: 392 nM
- GI50 [20]: 69 nM
- GI50 [21]: 23 nM
- GI50 [22]: 82 nM
- GI50 [23]: 407 nM
- GI50 [24]: 73 nM
- GI50 [25]: 58 nM
- GI50 [26]: 55 nM
- GI50 [27]: 54 nM
- GI50 [28]: 63 nM
- GI50 [29]: 630 nM
- GI50 [30]: 36 nM
- GI50 [31]: 149 nM
- GI50 [32]: 254 nM
- GI50 [33]: 78 nM
- GI50 [34]: 168 nM
- GI50 [35]: 16900 nM
- GI50 [36]: 76 nM
- GI50 [37]: 25 nM
- GI50 [38]: 59 nM
- GI50 [39]: 13000 nM
- GI50 [40]: 225 nM
- GI50 [41]: 51600 nM
- GI50 [42]: 53 nM
- GI50 [43]: 707 nM
- GI50 [44]: 354 nM
- GI50 [45]: 2360 nM
- GI50 [46]: 352 nM
- GI50 [47]: 103 nM
- GI50 [48]: 311 nM
- GI50 [49]: 312 nM
- GI50 [50]: 41 nM
- GI50 [51]: 294 nM
- GI50 [52]: 3770 nM
- GI50 [53]: 286 nM
- GI50 [54]: 578 nM
- GI50 [55]: 744 nM
- GI50 [56]: 77 nM
